Experiment [1] deals with T1, NAD-dependent protein deacetylase sirtuin-1 (Homo sapiens) (UniProt Q96EB6).
T1 sequence (whole entry): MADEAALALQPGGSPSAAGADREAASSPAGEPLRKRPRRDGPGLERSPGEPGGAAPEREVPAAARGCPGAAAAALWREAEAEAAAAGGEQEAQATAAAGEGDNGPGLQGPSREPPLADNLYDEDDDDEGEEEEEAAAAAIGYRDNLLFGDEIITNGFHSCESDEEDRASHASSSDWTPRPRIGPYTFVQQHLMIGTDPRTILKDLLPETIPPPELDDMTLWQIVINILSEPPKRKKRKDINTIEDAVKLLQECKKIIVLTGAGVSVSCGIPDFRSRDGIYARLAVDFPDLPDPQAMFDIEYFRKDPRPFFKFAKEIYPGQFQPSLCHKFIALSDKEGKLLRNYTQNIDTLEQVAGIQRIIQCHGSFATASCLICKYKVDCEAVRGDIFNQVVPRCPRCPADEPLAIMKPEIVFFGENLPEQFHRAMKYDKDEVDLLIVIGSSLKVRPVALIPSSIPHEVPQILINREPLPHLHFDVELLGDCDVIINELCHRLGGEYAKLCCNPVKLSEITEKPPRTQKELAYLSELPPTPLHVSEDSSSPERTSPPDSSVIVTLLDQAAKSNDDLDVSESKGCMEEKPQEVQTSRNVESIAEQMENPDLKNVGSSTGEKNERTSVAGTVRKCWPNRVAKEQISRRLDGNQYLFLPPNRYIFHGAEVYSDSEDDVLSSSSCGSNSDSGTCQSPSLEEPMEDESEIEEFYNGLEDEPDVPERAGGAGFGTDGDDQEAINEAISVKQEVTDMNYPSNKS
Nature of the experiment: Activation of full-length GST-tagged recombinant human SIRT1 assessed as enzyme activity obtained with subtraction of intrinsic fluorescence using p53-based untagged peptide as substrate at 50 uM after 30 mins by SIRTainty assay.

Experiment [2] concerns the target T1, NAD-dependent protein deacetylase sirtuin-1 (Homo sapiens). Put plainly: Activation of full-length GST-tagged recombinant human SIRT1 assessed as enzyme activity obtained without subtraction of intrinsic fluorescence using p53-based untagged peptide as substrate at 50 uM after 30 mins by SIRTainty assay.
Another experiment has as its system HaCaT. Nature of the experiment: Activation of AMPK/SIRT1 in human HaCaT cells assessed as nitric oxide production at 1 uM incubated for 1 hr by DAF-2D staining-based fluorescence assay. It is filed as cell-based. A digest of the protocol:
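HaCaT keratinocytes grown in DMEM with 10% FBS and antibiotics. Cells treated 1 h (single-point 1 µM; dose-response at 5, 25, 50 µM). 5 µM DAF-2D added to complete medium. Cells then washed in PBS, trypsinized and analysed by flow cytometry for DAF fluorescence (ex 485/em 538 nm). Read-out is % DAF-positive cells relative to DMSO control.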

In experiment [3] the target is 3',5'-cyclic-AMP phosphodiesterase 4D (Homo sapiens) (UniProt Q08499). Nature of the experiment: Inhibition of recombinant human PDE4D assessed as phosphate release using cAMP as substrate at 50 uM after 60 mins by malachite green assay. The essentials: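 Recombinant human PDE4D (20 mU) in 10 mM Tris-HCl pH 7.4 with cAMP substrate. Compounds at 50 µM in DMSO; rolipram 10 µM as positive control. Incubated 60 min at 37 °C, then phosphate release measured by malachite green absorbance at 620 nm. Mean of three determinations.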

Each structure is given as a SMILES string. Active and inactive are the calls of the source. The calls are words filed in the database; no cut-off is given here.

The source of these data is ChEMBL document CHEMBL4428023, “1,4-Dihydropyridines Active on the SIRT1/AMPK Pathway Ameliorate Skin Repair and Mitochondrial Function and Exhibit Inhibition of Proliferation in Cancer Cells” (J Med Chem, 2016).

3',5'-cyclic-AMP phosphodiesterase 4D (Homo sapiens), sequence (Q08499 whole entry): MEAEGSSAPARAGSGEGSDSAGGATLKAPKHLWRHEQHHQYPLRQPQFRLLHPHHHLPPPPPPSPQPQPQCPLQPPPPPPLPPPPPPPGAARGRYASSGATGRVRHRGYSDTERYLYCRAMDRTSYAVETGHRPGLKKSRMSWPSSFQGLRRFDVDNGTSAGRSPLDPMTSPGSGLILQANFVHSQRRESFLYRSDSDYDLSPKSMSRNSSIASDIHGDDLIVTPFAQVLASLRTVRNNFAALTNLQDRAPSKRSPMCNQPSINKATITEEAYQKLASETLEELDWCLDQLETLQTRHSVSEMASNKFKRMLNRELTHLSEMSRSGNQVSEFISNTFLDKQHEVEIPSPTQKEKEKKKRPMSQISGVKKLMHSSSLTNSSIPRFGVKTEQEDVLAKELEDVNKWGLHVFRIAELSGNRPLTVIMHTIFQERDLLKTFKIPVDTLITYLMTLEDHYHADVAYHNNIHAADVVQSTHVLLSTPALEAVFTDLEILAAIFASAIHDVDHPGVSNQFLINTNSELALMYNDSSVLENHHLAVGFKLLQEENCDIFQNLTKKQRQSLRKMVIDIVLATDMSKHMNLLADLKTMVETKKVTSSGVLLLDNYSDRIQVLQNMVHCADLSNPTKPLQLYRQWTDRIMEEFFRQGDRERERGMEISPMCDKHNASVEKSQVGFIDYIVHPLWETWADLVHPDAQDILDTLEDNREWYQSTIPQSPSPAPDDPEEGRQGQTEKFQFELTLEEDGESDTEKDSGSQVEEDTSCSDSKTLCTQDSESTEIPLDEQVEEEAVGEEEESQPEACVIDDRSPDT

With `CCOC(=O)C1=CN(Cc2ccccc2)C=C(C(=O)OCC)C1c1ccc2ccccc2c1`, the Activity in experiment [1] is 100%; in experiment [2] it was 282%.

On to `CCOC(=O)C1=CN(Cc2ccccc2)C=C(C(=O)OCC)C1c1cncs1`, for which the Activity is 133% in experiment [1] and 221% in experiment [2].

Take `NC(=O)C1=CN(Cc2ccccc2)C=C(C(N)=O)C1c1cccs1`: the Activity worked out at 49% in experiment [1] and 55% in experiment [2].

As for `CC1=C(C(=O)O)C(c2ccccc2)C(C(=O)O)=C(C)N1Cc1ccccc1`, the results for the Activity in experiment [1] and in experiment [2] were 102% and 103%, respectively.

As to `CCOC(=O)C1=C(C)N(Cc2ccccc2)C(C)=C(C(=O)OCC)C1c1ccccc1`, the Activity in experiment [1] and in experiment [2] was 114% each time.

With `CCOC(=O)C1=CN(Cc2ccccc2)C=C(C(=O)OCC)C1c1cnc2ccccc2c1`, the Activity in experiment [1] stood at 283%; in experiment [2], 324%. Further, in the experiment on HaCaT, the outcome was Active.

`CCOC(=O)C1=CN(Cc2ccccc2)C=C(C(N)=O)C1c1ccccc1` (stereo not drawn): the Activity in experiment [1] turned out to be 108%; in experiment [2] it was 198%.

`O=C(O)C1=CN(Cc2ccccc2)C=C(C(=O)O)C1c1cnc2ccccc2c1`: the figures for the Activity in experiment [1] and in experiment [2] were 167% and 209%, respectively.

Take `NC(=O)C1=CN(Cc2ccccc2)C=C(C(N)=O)C1c1cccc2ccccc12`: in experiment [2], the Activity worked out at 145%.

For the compound `O=C(O)C1=CN(Cc2ccccc2)C=C(C(=O)O)C1c1ccc(-c2ccccc2)cc1`, the Activity in experiment [1] and in experiment [2] was 285% in each case. Moreover, the inhibition entry in experiment [3] is “inactive”.

Turning to `NC(=O)C1=CN(Cc2ccccc2)C=C(C(N)=O)C1c1ccco1`, the figures for the Activity in experiment [1] and in experiment [2] were 62% and 77%, respectively.

For `O=C(O)C1=CN(Cc2ccccc2)C=C(C(=O)O)C1c1ccsc1`, the Activity was 45% in experiment [1] and 56% in experiment [2].

With `NC(=O)C1=CN(Cc2ccccc2)C=C(C(N)=O)C1c1cnc2ccccc2c1`, the Activity in experiment [1] came to 147%; in experiment [2], 197%.

For `CCOC(=O)C1=CN(C(=O)c2ccccc2)C=C(C(=O)OCC)C1c1ccc(C)cc1`, the Activity was found to be 103% in experiment [1] and 144% in experiment [2].

Regarding `CCOC(=O)C1=CN(Cc2ccccc2)C=C(C(=O)OCC)C1c1nccs1`, the Activity in experiment [1] turned out to be 282%; in experiment [2], 300%. Besides, in the experiment with HaCaT, the outcome was Active.

For `CCOC(=O)C1=CN(C(=O)c2cnc3ccccc3n2)C=C(C(=O)OCC)C1c1ccccc1`, the Activity in experiment [1] is 165%; in experiment [2], 206%.

For `NC(=O)C1=CN(Cc2ccccc2)C=C(C(=O)O)C1c1ccccc1` (stereo not drawn), the values for the Activity in experiment [1] and in experiment [2] were 160% and 149%, respectively.

On to `CCOC(=O)C1=CN(C(=O)c2cnccn2)C=C(C(=O)OCC)C1c1ccccc1`, for which the Activity in experiment [1] turned out to be 171%; in experiment [2], 242%.

Turning to `NC(=O)C1=CN(Cc2ccccc2)C=C(C(N)=O)C1c1nccs1`, the Activity turned out to be 188% in experiment [1] and 231% in experiment [2].

As for `CCOC(=O)C1=CN(S(=O)(=O)c2ccccc2)C=C(C(=O)OCC)C1c1ccccc1`, the results for the Activity in experiment [1] and in experiment [2] were 130% and 169%, respectively.

Take `O=C(Nc1ccccc1-c1cn2c(CN3CCNCC3)csc2n1)c1cnc2ccccc2n1`: the Activity in experiment [2] was 209%.

Regarding `NC(=O)C1=CN(Cc2ccccc2)C=C(C(N)=O)C1c1cncs1`, the Activity in experiment [1] amounted to 165%; in experiment [2] it was 194%.

Regarding `CCOC(=O)C1=CN(C(=O)c2ccccc2)C=C(C(=O)OCC)C1c1ccc(OC)cc1`, the figures for the Activity in experiment [1] and in experiment [2] were 131% and 173%, respectively.

Take `N#CC1=CN(Cc2ccccc2)C=C(C#N)C1c1ccccc1`: the Activity amounted to 152% in experiment [1] and 193% in experiment [2].

As for `CCOC(=O)C1=CN(Cc2ccccc2)C=C(C(=O)OCC)C1c1cccs1`, the Activity amounted to 117% in experiment [1] and 246% in experiment [2].

Take `CC1=C(C(N)=O)C(c2ccccc2)C(C(N)=O)=C(C)N1Cc1ccccc1`: the Activity in experiment [1] and in experiment [2] was 110% each time.

As for `CCOC(=O)C1=CN(C(=O)c2ccccc2)C=C(C(=O)OCC)C1c1cccc(C)c1`, the Activity was determined as 140% in experiment [1] and 186% in experiment [2].

Consider `CCOC(=O)C1=CN(Cc2ccccc2)C=C(C(=O)O)C1c1ccccc1` (stereo not drawn), for which the figures for the Activity in experiment [1] and in experiment [2] were 105% and 196%, respectively.

Regarding `NC(=O)C1=CN(Cc2ccccc2)C=C(C(N)=O)C1c1ccsc1`, the Activity in experiment [1] came out at 97%; in experiment [2], 218%.

Turning to `CCOC(=O)C1=CN(Cc2ccccc2)C=C(C(=O)OCC)C1c1cccc2ccccc12`, the Activity in experiment [2] was 187%.

For `O=C(O)C1=CN(Cc2ccccc2)C=C(C(=O)O)C1c1cc2ccccc2s1`, the results for the Activity in experiment [1] and in experiment [2] were 7% and 38%, respectively.

Consider `CCOC(=O)C1=CN(Cc2ccccc2)C=C(C(=O)OCC)C1c1ccc(-c2ccccc2)cc1`, for which the Activity in experiment [1] and in experiment [2] was 61% throughout.

As for `CCOC(=O)C1=CN(C(=O)c2ccccc2)C=C(C(=O)OCC)C1c1ccc(Cl)cc1`, the figures for the Activity in experiment [1] and in experiment [2] were 191% and 231%, respectively.

For `CCOC(=O)C1=CN(C(=O)c2ccccc2)C=C(C(=O)OCC)C1c1ccccc1OC`, the values for the Activity in experiment [1] and in experiment [2] were 127% and 170%, respectively.

Take `CCOC(=O)C1=CN(C(=O)c2ccc3ccccc3c2)C=C(C(=O)OCC)C1c1ccccc1`: the Activity in experiment [1] turned out to be 207%; in experiment [2], 235%. In experiment [3], the inhibition entry is “inactive”.

For the compound `CCOC(=O)C1=CN(C(=O)c2ccccc2)C=C(C(=O)OCC)C1c1ccccc1C`, the Activity in experiment [1] amounted to 140%; in experiment [2], 183%.

`O=C(O)C1=CN(Cc2ccccc2)C=C(C(=O)O)C1c1cccs1`: the Activity in experiment [1] and in experiment [2] was 21% throughout.

For the compound `O=C(O)C1=CN(Cc2ccccc2)C=C(C(=O)O)C1c1ccc2ccccc2c1`, in experiment [2], the Activity came to 116%.

Take `CCOC(=O)C1=CN(C(=O)c2cccc3ccccc23)C=C(C(=O)OCC)C1c1ccccc1`: the Activity in experiment [2] came to 179%.

Consider `NC(=O)C1=CN(Cc2ccccc2)C=C(C(N)=O)C1c1ccc(-c2ccccc2)cc1`, for which the Activity in experiment [2] was 96%.

In the case of `CCOC(=O)C1=CN(C(=O)c2ccccc2)C=C(C(=O)OCC)C1c1cccc(OC)c1`, the Activity in experiment [1] was 117%; in experiment [2] it was 156%.

As for `O=C(O)C1=CN(Cc2ccccc2)C=C(C(=O)O)C1c1nccs1`, the Activity was found to be 132% in experiment [1] and 174% in experiment [2].

On to `CCOC(=O)C1=CN(C(=O)c2ccccc2)C=C(C(=O)OCC)C1c1cccc(Cl)c1`, for which the Activity in experiment [1] was found to be 127%; in experiment [2] it was 163%.

For `NC(=O)C1=CN(Cc2ccccc2)C=C(C(N)=O)C1c1cc2ccccc2s1`, the Activity in experiment [1] is 37%; in experiment [2] it was 127%.

For `NC(=O)C1=CN(Cc2ccccc2)C=C(C(N)=O)C1c1ccc2ccccc2c1`, the values for the Activity in experiment [1] and in experiment [2] were 67% and 128%, respectively.

As to `CCOC(=O)C1=CN(C(=O)c2ccccc2)C=C(C(=O)OCC)C1c1ccccc1Cl`, the Activity in experiment [1] is 143%; in experiment [2], 184%.

Consider `CCOC(=O)C1=CN(Cc2ccccc2)C=C(C(=O)OCC)C1c1cc2ccccc2s1`, for which the results for the Activity in experiment [1] and in experiment [2] were 39% and 139%, respectively.

Take `O=C(O)C1=CN(Cc2ccccc2)C=C(C(=O)O)C1c1cncs1`: the Activity in experiment [1] was 128%; in experiment [2], 172%.

In the case of `O=C(O)C1=CN(Cc2ccccc2)C=C(C(=O)O)C1c1cccc2ccccc12`, the Activity in experiment [1] was found to be 94%; in experiment [2], 108%.

Turning to `CCOC(=O)C1=CN(C(=O)OCc2ccccc2)C=C(C(=O)OCC)C1c1ccccc1`, the Activity came to 158% in experiment [1] and 206% in experiment [2].
